ChEMBL document CHEMBL1156534, “Hemopressin is an inverse agonist of CB1 cannabinoid receptors” (Proc Natl Acad Sci U S A, 2007)
Activity calls are given as the source filed them.

Key:
Rattus norvegicus = assay: Antihyperalgesic effects in Wistar rat assessed as reduction of carrageenan-induced paw pressure at 10 ug/kg, intraplantar after 3 hrs; assay type: functional, organism-based
Outline: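 Male Wistar rats (200 g) received carrageenan 200 μg/paw intraplantar in saline into the right hind paw. Peptide was given at the same time: intraplantar 10 μg/paw, intrathecal 0.5 or 5 μg/kg, or oral 50 or 100 μg/kg; saline-treated rats served as controls. Paw-pressure withdrawal threshold (force ramp 16 g/s) was read at 0 and 3 h. n = 6–8.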

Mus musculus = assay: Effect on motor coordination in C57BL/6 mouse at […], ip after 1 hrs; assay type: functional, organism-based
Cannabinoid receptor 1 = Cannabinoid receptor 1 (Rattus norvegicus, UniProt P20272); assay: Displacement of [3H]SR141716 from Long-Evans rat striatal membrane CB1 receptor
[1] = molecular target: T1, B2 bradykinin receptor (Homo sapiens) (UniProt P30411); assay: Antagonist activity at B2 bradykinin receptor expressed in SKNSH cells at 100 nM by ELISA; assay type: functional, cell-based; set-up: scale not given: the % may be the effect or the level left
T1 sequence (whole entry): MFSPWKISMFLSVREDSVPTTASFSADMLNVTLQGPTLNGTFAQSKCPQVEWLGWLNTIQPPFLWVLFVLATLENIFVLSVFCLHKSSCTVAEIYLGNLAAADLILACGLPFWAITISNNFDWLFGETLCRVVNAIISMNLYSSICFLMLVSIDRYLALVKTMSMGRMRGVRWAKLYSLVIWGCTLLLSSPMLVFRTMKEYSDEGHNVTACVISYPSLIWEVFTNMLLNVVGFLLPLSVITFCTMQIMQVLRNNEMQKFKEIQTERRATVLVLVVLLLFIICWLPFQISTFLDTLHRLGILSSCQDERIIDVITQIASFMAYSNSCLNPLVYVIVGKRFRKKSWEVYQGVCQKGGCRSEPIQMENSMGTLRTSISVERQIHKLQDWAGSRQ

[2] = molecular target: T2, Cannabinoid receptor 2 (Rattus norvegicus) (UniProt Q9QZN9); assay: Antagonist activity at Long-Evans rat spleen CB2 receptor assessed as blockade of Hu210-induced increase in GTPgammaS binding; assay type: functional, tissue-based
T2 sequence (whole entry): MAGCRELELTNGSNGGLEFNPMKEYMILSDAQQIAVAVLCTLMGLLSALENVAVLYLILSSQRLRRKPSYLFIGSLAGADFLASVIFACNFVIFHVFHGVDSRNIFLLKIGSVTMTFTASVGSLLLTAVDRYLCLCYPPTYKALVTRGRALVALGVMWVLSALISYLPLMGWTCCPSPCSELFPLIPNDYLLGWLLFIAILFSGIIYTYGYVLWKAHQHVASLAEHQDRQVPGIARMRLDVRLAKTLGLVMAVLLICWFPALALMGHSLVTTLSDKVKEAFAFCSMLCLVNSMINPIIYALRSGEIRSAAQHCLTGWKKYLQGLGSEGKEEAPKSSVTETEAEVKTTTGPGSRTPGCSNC
Outline: (§1)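 Membranes (10 μg) came from striatum (CB1) or spleen (CB2). They were tested in GTPγS-binding or adenylyl cyclase assays with Hu-210 and test ligand (0–1 μM), or with Hu-210 curves with or without 10 μM peptide; a 1 μM single-point combination was also used. Mean ± SE of triplicates.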

[3] = molecular target: Beta-2 adrenergic receptor (Homo sapiens) (UniProt P07550); assay: Antagonist activity at beta2 adrenergic receptor expressed in SKNSH cells assessed as blockade of isoproterenol-induced increase in antibody recognition at 100 nM by ELISA relative to control; assay type: functional, cell-based; set-up: scale not given: the % may be the effect or the level left
[4] = molecular target: Cannabinoid receptor 2 (Homo sapiens) (UniProt P34972); assay: Antagonist activity at CB2 receptor expressed in SKNSH cells assessed as blockade of Hu210-induced increase in antibody recognition at 100 nM by ELISA relative to control; assay type: functional, cell-based; set-up: scale not given: the % may be the effect or the level left
[5] = molecular target: Beta-2 adrenergic receptor (Homo sapiens) (UniProt P07550); assay: Antagonist activity at beta2 adrenergic receptor expressed in HEK293 cells assessed as blockade of […] in secreted alkaline phosphatase activity at 1 uM after 6 hrs relative to control; assay type: functional, cell-based
Outline: (§2)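 HEK-293 cells transiently co-transfected with pCRE-SeAP and a Flag-tagged receptor, 30,000 cells/well on poly-L-lysine. They were serum-starved 16–18 h, then exposed 6 h in serum-free medium to 10 μM forskolin (omitted for β2) plus the receptor agonist (100 nM), with or without peptide (1 μM). Heat-treated supernatant SeAP was read by CSPD chemiluminescence. Mean ± SEM, n = 6.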

[6] = molecular target: Beta-2 adrenergic receptor (Homo sapiens) (UniProt P07550); assay: Antagonist activity at beta2 adrenergic receptor expressed in HEK293 cells assessed as blockade of secreted alkaline phosphatase activity at 1 uM after 6 hrs relative to control; assay type: functional, cell-based; outline: as §2
[7] = molecular target: T3, Type-1 angiotensin II receptor (Homo sapiens) (UniProt P30556); assay: Antagonist activity at AT1 angiotensin receptor expressed in SKNSH cells assessed as blockade of angiotensin 2-induced increase in antibody recognition at 100 nM by ELISA relative to control; assay type: functional, cell-based; set-up: scale not given: the % may be the effect or the level left
T3 sequence (whole entry): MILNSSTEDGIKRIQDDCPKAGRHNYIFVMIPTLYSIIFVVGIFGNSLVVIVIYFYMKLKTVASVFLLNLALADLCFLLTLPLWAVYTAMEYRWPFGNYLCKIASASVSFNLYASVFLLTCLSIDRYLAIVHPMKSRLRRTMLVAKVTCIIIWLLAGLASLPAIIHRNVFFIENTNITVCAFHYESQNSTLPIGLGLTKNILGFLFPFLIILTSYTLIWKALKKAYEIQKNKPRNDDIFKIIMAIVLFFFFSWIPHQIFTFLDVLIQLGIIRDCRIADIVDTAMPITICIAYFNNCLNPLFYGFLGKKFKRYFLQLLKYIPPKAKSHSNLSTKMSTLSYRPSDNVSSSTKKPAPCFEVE

[8] = molecular target: Cannabinoid receptor 1 (Homo sapiens) (UniProt P21554); assay: Antagonist activity at CB1 receptor expressed in HEK293 cells assessed as blockade of secreted alkaline phosphatase activity at 1 uM after 6 hrs relative to control; assay type: functional, cell-based
Outline: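 HEK-293 cells transfected with 5 μg pCRE-SeAP plus 1 μg Flag-tagged CB₁ or CB₂ receptor, 30,000 cells/well, serum-starved 16–18 h. Stimulated 6 h in serum-free medium with 10 μM forskolin and 100 nM agonist, without or with 1 μM test peptide. Supernatant diluted in pH 7.2 buffer, heated 65°C 20 min, then CSPD chemiluminescence read. Mean ± SEM, n = 6.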

[9] = molecular target: Cannabinoid receptor 1 (Rattus norvegicus) (UniProt P20272); assay: Antagonist activity at Long-Evans rat striatal membrane CB1 receptor assessed as blockade of Hu210-mediated decrease in adenylate cyclase activity; assay type: functional; outline: as §1
[10] = molecular target: Cannabinoid receptor 2 (Homo sapiens) (UniProt P34972); assay: Antagonist activity at CB2 receptor expressed in SKNSH cells at 100 nM by ELISA relative to control; assay type: functional, cell-based; set-up: scale not given: the % may be the effect or the level left
[11] = molecular target: Cannabinoid receptor 1 (Homo sapiens) (UniProt P21554); assay: Antagonist activity at CB1 receptor expressed in SKNSH cells assessed as blockade of Hu210-induced increase in antibody recognition at 100 nM by ELISA relative to control; assay type: functional, cell-based; set-up: scale not given: the % may be the effect or the level left
[12] = molecular target: Mu-type opioid receptor (Homo sapiens) (UniProt P35372); assay: Antagonist activity at mu opioid receptor expressed in HEK293 cells assessed as blockade of DAMGO-mediated decrease in secreted alkaline phosphatase activity at 1 uM after 6 hrs relative to control; assay type: functional, cell-based; outline: as §2
Sequence of Mu-type opioid receptor (Homo sapiens) (P35372 whole entry): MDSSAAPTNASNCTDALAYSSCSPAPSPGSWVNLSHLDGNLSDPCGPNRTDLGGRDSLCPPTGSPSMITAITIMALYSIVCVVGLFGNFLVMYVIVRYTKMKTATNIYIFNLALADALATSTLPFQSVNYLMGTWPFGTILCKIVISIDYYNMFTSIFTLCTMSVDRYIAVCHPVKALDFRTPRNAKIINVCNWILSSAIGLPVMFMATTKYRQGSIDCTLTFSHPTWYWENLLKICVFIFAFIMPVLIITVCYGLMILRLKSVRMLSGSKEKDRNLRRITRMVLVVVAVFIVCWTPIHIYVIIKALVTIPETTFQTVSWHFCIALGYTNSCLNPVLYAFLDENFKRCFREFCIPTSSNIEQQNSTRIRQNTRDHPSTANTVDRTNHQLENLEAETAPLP

Sequence of Beta-2 adrenergic receptor (Homo sapiens) (P07550 whole entry, looked up): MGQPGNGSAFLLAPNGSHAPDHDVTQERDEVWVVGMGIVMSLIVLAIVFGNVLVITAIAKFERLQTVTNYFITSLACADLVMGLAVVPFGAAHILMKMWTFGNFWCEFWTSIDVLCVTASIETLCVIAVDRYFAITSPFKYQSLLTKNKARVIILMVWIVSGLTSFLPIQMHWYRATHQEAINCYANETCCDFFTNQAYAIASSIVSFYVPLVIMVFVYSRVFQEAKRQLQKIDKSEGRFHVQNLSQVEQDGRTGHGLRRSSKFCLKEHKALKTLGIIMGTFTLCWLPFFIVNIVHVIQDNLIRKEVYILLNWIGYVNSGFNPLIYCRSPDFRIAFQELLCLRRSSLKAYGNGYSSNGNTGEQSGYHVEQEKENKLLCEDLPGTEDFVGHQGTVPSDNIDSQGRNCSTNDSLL
Sequence of Cannabinoid receptor 2 (Homo sapiens) (P34972 whole entry): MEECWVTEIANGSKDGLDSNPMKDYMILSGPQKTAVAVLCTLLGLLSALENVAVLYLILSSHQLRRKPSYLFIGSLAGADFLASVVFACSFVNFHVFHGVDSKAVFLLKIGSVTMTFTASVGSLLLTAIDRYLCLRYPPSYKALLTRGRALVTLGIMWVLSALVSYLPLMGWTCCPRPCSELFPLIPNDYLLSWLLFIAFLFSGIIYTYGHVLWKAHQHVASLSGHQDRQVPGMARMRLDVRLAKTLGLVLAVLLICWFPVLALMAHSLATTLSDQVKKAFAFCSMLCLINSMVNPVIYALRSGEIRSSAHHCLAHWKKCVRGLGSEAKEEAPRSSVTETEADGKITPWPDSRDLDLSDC
Sequence of Cannabinoid receptor 1 (Homo sapiens) (P21554 whole entry): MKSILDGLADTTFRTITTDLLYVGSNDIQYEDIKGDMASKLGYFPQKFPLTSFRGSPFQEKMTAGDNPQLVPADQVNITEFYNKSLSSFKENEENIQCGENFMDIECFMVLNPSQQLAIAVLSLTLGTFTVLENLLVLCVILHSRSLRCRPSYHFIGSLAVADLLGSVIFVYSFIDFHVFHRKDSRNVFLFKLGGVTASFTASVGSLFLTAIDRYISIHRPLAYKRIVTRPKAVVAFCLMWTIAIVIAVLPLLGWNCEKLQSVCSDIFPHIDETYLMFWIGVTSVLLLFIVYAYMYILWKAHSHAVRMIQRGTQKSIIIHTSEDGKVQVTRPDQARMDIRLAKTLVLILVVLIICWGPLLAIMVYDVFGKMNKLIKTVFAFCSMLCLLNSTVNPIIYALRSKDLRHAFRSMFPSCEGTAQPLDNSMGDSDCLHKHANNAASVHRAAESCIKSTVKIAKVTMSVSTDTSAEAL
Sequence of Cannabinoid receptor 1 (P20272 whole entry): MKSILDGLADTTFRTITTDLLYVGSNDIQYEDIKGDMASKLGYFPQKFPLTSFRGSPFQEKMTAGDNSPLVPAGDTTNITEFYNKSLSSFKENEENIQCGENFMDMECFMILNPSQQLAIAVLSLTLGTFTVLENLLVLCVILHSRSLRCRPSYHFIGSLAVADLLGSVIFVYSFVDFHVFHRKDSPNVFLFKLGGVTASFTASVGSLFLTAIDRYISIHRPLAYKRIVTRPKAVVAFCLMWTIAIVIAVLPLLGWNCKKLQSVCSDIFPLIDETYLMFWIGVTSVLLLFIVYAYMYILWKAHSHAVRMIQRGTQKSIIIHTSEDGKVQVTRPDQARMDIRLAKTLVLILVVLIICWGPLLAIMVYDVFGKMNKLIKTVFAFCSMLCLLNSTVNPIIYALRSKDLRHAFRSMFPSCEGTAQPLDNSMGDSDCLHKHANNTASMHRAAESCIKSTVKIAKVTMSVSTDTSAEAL
Sequence of Cannabinoid receptor 1 (Rattus norvegicus) (P20272 whole entry): as above

CC(C)C[C@H](NC(=O)[C@H](Cc1ccccc1)NC(=O)[C@H](CCCCN)NC(=O)[C@H](Cc1ccccc1)NC(=O)[C@H](CC(N)=O)NC(=O)[C@@H](NC(=O)[C@@H]1CCCN1)C(C)C)C(=O)N[C@@H](CO)C(=O)N[C@@H](Cc1cnc[nH]1)C(=O)O [HEMOPRESSIN]
Activity (Rattus norvegicus): Active | Activity (Mus musculus): inactive | EC50 (Cannabinoid receptor 1): 0.35 nM | Activity [1]: 103% | Activity [2]: inactive | Activity [3]: 157% | Activity [4]: 108% | Activity [5]: 1.24 | Activity [6]: 0.96 | Activity [7]: 140% | Activity [8]: 1.15 | Activity [9]: Active | Activity [10]: 103% | Activity [11]: 102% | Activity [12]: 0.61
